Measurements reported in ChEMBL document CHEMBL4049453, “Discovery of Mixed Pharmacology Melanocortin-3 Agonists and Melanocortin-4 Receptor Tetrapeptide Antagonist Compounds (TACOs) Based on the Sequence Ac-Xaa1-Arg-(pI)DPhe-Xaa4-NH2” (J Med Chem, 2017).
Calls of active or inactive are those of the source. No cut-off for these calls is given here. Non-standard residues stand in square brackets, D forms with d. Residues, ends and D or L forms follow the SMILES beside them. Bip = N[C@@H](Cc1ccc(-c2ccccc2)cc1)C(=O)O; dPhe(4-I) = N[C@H](Cc1ccc(I)cc1)C(=O)O; 2Nal = N[C@@H](Cc1ccc2ccccc2c1)C(=O)O; d2Nal = N[C@H](Cc1ccc2ccccc2c1)C(=O)O; Bta = N[C@@H](Cc1csc2ccccc12)C(=O)O

Legend:
Melanocortin receptor 4 = Melanocortin receptor 4 (Mus musculus, UniProt P56450); assay: Agonist activity at mouse MC4R expressed in HEK293 cells assessed as induction of cAMP accumulation up to 100 uM after 2 hrs by alpha screen assay relative to NDP-MSH; format: cell-based; details: read-out: Activity
Melanocortin receptor 4, sequence (P56450 whole entry): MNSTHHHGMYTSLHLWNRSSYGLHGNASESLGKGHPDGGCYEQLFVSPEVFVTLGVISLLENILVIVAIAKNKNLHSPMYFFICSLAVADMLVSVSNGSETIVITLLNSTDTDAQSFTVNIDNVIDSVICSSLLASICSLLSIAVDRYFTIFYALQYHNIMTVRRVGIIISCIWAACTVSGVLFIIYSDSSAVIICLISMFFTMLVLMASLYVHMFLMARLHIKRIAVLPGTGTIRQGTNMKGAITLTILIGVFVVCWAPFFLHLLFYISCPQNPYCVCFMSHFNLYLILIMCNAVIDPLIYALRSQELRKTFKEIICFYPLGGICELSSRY

[1] = target: Melanocortin receptor 3 (Mus musculus) (UniProt P33033); assay: Antagonist activity at mouse MC3R expressed in HEK293 cells assessed as inhibition of NDP-MSH induced-cAMP accumulation up to 10 uM after 2 hrs by alpha screen assay; format: functional, cell-based
Melanocortin receptor 3 (Mus musculus), sequence (P33033 whole entry): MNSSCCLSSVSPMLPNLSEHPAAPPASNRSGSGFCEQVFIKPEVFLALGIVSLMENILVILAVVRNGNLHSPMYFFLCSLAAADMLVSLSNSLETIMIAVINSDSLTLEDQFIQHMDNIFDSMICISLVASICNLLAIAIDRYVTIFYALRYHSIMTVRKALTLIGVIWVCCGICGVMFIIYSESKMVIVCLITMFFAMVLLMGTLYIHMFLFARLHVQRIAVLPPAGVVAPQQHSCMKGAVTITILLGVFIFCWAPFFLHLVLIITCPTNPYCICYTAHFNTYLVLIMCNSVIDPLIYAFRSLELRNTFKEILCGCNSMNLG
Procedure, shortened: (§1)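 mouse MC3R or MC4R in stably transfected HEK293 cells, AlphaScreen cAMP assay (IBMX stimulation buffer, 2 h RT incubation, then 2 h with donor-bead lysis mix). […] Run in triplicate.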

[2] = target: Melanocortin receptor 3 (Mus musculus) (UniProt P33033); assay: Agonist activity at mouse MC3R expressed in HEK293 cells assessed as induction of cAMP accumulation up to 100 uM after 2 hrs by alpha screen assay relative to NDP-MSH; format: functional, cell-based
Procedure, shortened: (§2)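 HEK293 stably expressing mouse MC1R/MC3R/MC4R/MC5R (pCDNA3). Cells in stimulation buffer (HBSS, 0.5 mM IBMX, 5 mM HEPES, 0.1% BSA, pH 7.4) at 1000 cells/μL with anti-cAMP acceptor beads. Ligand given 10−4 to 10−10 M (or 10−6 to 10−12 M) for 2 h at RT in the dark, then donor beads/biotin-cAMP lysis mix for 2 h. AlphaScreen cAMP read-out, normalized to 10−6 M NDP-MSH as 100%.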

[3] = target: Melanocortin receptor 4 (Mus musculus) (UniProt P56450); assay: Antagonist activity at mouse MC4R expressed in HEK293 cells assessed as inhibition of NDP-MSH induced-cAMP accumulation up to 10 uM after 2 hrs by alpha screen assay; format: functional, cell-based; procedure, shortened: as §1
Melanocortin receptor 4 (Mus musculus), sequence (P56450 whole entry): as the sequence (P56450 whole entry) above

[4] = target: Melanocyte-stimulating hormone receptor (Mus musculus) (UniProt Q01727); assay: Agonist activity at mouse MC1R expressed in HEK293 cells assessed as induction of cAMP accumulation up to 100 uM after 2 hrs by alpha screen assay relative to NDP-MSH; format: functional, cell-based; procedure, shortened: as §2
Melanocyte-stimulating hormone receptor (Mus musculus), sequence (Q01727 whole entry, looked up): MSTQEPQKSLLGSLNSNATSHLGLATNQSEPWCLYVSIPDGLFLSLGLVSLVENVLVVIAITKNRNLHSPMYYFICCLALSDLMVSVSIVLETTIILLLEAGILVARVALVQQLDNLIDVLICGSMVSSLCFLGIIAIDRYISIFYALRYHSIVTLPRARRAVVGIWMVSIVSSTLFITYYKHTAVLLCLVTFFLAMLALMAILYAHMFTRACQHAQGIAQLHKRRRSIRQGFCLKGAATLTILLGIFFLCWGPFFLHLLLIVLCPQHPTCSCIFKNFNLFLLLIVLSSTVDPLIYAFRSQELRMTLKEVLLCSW

[5] = target: Melanocortin receptor 5 (Mus musculus) (UniProt P41149); assay: Agonist activity at mouse MC5R expressed in HEK293 cells assessed as induction of cAMP accumulation up to 100 uM after 2 hrs by alpha screen assay relative to NDP-MSH; format: functional, cell-based; procedure, shortened: as §2
Melanocortin receptor 5 (Mus musculus), sequence (P41149 whole entry): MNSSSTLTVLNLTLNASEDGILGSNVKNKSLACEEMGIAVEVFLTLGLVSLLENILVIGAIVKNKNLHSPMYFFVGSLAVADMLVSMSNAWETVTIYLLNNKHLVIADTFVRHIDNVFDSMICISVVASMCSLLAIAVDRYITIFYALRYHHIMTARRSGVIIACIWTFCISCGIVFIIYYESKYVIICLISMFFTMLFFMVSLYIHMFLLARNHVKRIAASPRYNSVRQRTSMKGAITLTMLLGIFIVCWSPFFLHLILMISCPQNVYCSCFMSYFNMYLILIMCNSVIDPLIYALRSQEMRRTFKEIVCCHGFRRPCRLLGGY

Row | SMILES | Emax (Melanocortin receptor 4) | inhibition [1] | Activity [2] | inhibition [3] | Activity [4] | Activity [5]
1 | CC(=O)N[C@@H](CCCNC(=N)N)C(=O)N[C@@H](CCCNC(=N)N)C(=O)N[C@H](Cc1ccc(I)cc1)C(=O)N[C@@H](Cc1ccc2ccccc2c1)C(N)=O | < 20% |  |  |  |  | 
2 | CC(=O)N[C@@H](Cc1csc2ccccc12)C(=O)N[C@@H](CCCNC(=N)N)C(=O)N[C@H](Cc1ccc(I)cc1)C(=O)N[C@@H](Cc1ccc2ccccc2c1)C(N)=O | < 20% | inactive | < 20% | inactive |  | 
3 | CC(=O)N[C@@H](Cc1cnc[nH]1)C(=O)N[C@@H](CCCNC(=N)N)C(=O)N[C@H](Cc1ccc(I)cc1)C(=O)N[C@@H](Cc1ccc(-c2ccccc2)cc1)C(N)=O |  | inactive |  | inactive | < 20% | 
4 | CC(=O)N[C@@H](Cc1ccc2ccccc2c1)C(=O)N[C@@H](CCCNC(=N)N)C(=O)N[C@H](Cc1ccc(I)cc1)C(=O)N[C@@H](Cc1csc2ccccc12)C(N)=O (Ac-[2Nal]R[dPhe(4-I)][Bta]-NH2) | < 20% |  |  |  |  | 
5 | CC(=O)N[C@@H](Cc1ccc2ccccc2c1)C(=O)N[C@@H](CCCNC(=N)N)C(=O)N[C@H](Cc1ccc(I)cc1)C(=O)N[C@H](Cc1ccc2ccccc2c1)C(N)=O (Ac-[2Nal]R[dPhe(4-I)][d2Nal]-NH2) | < 20% | inactive |  | inactive |  | 
6 | CC(=O)N[C@@H](Cc1ccc(-c2ccccc2)cc1)C(=O)N[C@@H](CCCNC(=N)N)C(=O)N[C@H](Cc1ccc(I)cc1)C(=O)N[C@@H](Cc1ccc2ccccc2c1)C(N)=O (Ac-[Bip]R[dPhe(4-I)][2Nal]-NH2) | < 20% | inactive | < 20% | inactive |  | 
7 | CC(=O)N[C@@H](Cc1ccc(-c2ccccc2)cc1)C(=O)N[C@@H](CCCNC(=N)N)C(=O)N[C@H](Cc1ccc(I)cc1)C(=O)N[C@@H](Cc1csc2ccccc12)C(N)=O (Ac-[Bip]R[dPhe(4-I)][Bta]-NH2) | < 20% |  |  | inactive |  | 
8 | CC(=O)N[C@@H](Cc1ccc(-c2ccccc2)cc1)C(=O)N[C@@H](CCCNC(=N)N)C(=O)N[C@H](Cc1ccc(I)cc1)C(=O)N[C@H](Cc1ccc2ccccc2c1)C(N)=O (Ac-[Bip]R[dPhe(4-I)][d2Nal]-NH2) | < 20% | inactive |  | inactive |  | 
9 | CC(=O)N[C@@H](Cc1csc2ccccc12)C(=O)N[C@@H](CCCNC(=N)N)C(=O)N[C@H](Cc1ccc(I)cc1)C(=O)N[C@@H](Cc1ccc(-c2ccccc2)cc1)C(N)=O (Ac-[Bta]R[dPhe(4-I)][Bip]-NH2) |  | inactive |  | inactive | < 20% | 
10 | CC(=O)N[C@@H](Cc1csc2ccccc12)C(=O)N[C@@H](CCCNC(=N)N)C(=O)N[C@H](Cc1ccc(I)cc1)C(=O)N[C@@H](Cc1csc2ccccc12)C(N)=O (Ac-[Bta]R[dPhe(4-I)][Bta]-NH2) | < 20% |  |  |  |  | 
11 | CC(=O)N[C@H](Cc1ccc2ccccc2c1)C(=O)N[C@@H](CCCNC(=N)N)C(=O)N[C@H](Cc1ccc(I)cc1)C(=O)N[C@@H](Cc1ccc(-c2ccccc2)cc1)C(N)=O (Ac-[d2Nal]R[dPhe(4-I)][Bip]-NH2) |  |  |  |  | < 20% | 
12 | CC(=O)N[C@H](Cc1ccc2ccccc2c1)C(=O)N[C@@H](CCCNC(=N)N)C(=O)N[C@H](Cc1ccc(I)cc1)C(=O)N[C@@H](Cc1csc2ccccc12)C(N)=O (Ac-[d2Nal]R[dPhe(4-I)][Bta]-NH2) |  |  |  |  |  | < 20%
13 | CC(=O)N[C@@H](Cc1ccc(-c2ccccc2)cc1)C(=O)N[C@@H](CCCNC(=N)N)C(=O)N[C@H](Cc1ccc(I)cc1)C(=O)N1Cc2ccccc2C[C@H]1C(N)=O (HELM PEPTIDE1{[ac].[O=C([C@H](Cc1ccc(-c2ccccc2)cc1)N[*:1])[*:2]].R.[O=C([C@@H](Cc1ccc(I)cc1)N[*:1])[*:2]].[Tic].[am]}$$$$V2.0) | < 20% |  |  |  |  | 
14 | CC(=O)N1Cc2ccccc2C[C@H]1C(=O)N[C@@H](CCCNC(=N)N)C(=O)N[C@H](Cc1ccc(I)cc1)C(=O)N[C@H](Cc1ccc2ccccc2c1)C(N)=O (HELM PEPTIDE1{[ac].[Tic].R.[O=C([C@@H](Cc1ccc(I)cc1)N[*:1])[*:2]].[O=C([C@@H](Cc1ccc2ccccc2c1)N[*:1])[*:2]].[am]}$$$$V2.0) |  | inactive |  | inactive |  | 
15 | CC(=O)N1Cc2ccccc2C[C@H]1C(=O)N[C@@H](CCCNC(=N)N)C(=O)N[C@H](Cc1ccc(I)cc1)C(=O)N[C@@H](Cc1ccc2ccccc2c1)C(N)=O (HELM PEPTIDE1{[ac].[Tic].R.[O=C([C@@H](Cc1ccc(I)cc1)N[*:1])[*:2]].[O=C([C@H](Cc1ccc2ccccc2c1)N[*:1])[*:2]].[am]}$$$$V2.0) | < 20% | inactive | < 20% |  |  | 
16 | CC(=O)N1Cc2ccccc2C[C@H]1C(=O)N[C@@H](CCCNC(=N)N)C(=O)N[C@H](Cc1ccc(I)cc1)C(=O)N[C@@H](Cc1ccc(-c2ccccc2)cc1)C(N)=O (HELM PEPTIDE1{[ac].[Tic].R.[O=C([C@@H](Cc1ccc(I)cc1)N[*:1])[*:2]].[O=C([C@H](Cc1ccc(-c2ccccc2)cc1)N[*:1])[*:2]].[am]}$$$$V2.0) | < 20% | inactive | < 20% | inactive |  | 
17 | CC(=O)N1Cc2ccccc2C[C@H]1C(=O)N[C@@H](CCCNC(=N)N)C(=O)N[C@H](Cc1ccc(I)cc1)C(=O)N[C@@H](Cc1csc2ccccc12)C(N)=O (HELM PEPTIDE1{[ac].[Tic].R.[O=C([C@@H](Cc1ccc(I)cc1)N[*:1])[*:2]].[O=C([C@H](Cc1csc2ccccc12)N[*:1])[*:2]].[am]}$$$$V2.0) | < 20% |  |  |  |  | 
18 | CC(=O)NC(Cc1ccccc1)C(=O)N[C@@H](CCCNC(=N)N)C(=O)N[C@H](Cc1ccc(I)cc1)C(=O)N[C@@H](Cc1ccc2ccccc2c1)C(N)=O (stereo in doubt) | < 20% | inactive |  |  |  | 
19 | CC(=O)N[C@@H](Cc1ccc(-c2ccccc2)cc1)C(=O)N[C@@H](CCCNC(=N)N)C(=O)N[C@H](Cc1ccc(I)cc1)C(=O)NC(Cc1ccccc1)C(N)=O (stereo in doubt) | < 20% | inactive |  |  |  | 
20 | CC(=O)N1Cc2ccccc2C[C@H]1C(=O)N[C@@H](CCCNC(=N)N)C(=O)N[C@H](Cc1ccc(I)cc1)C(=O)NC(Cc1ccccc1)C(N)=O (stereo in doubt) | < 20% | inactive | < 20% | inactive |  | 
21 | CC(=O)NC(Cc1ccccc1)C(=O)N[C@@H](CCCNC(=N)N)C(=O)N[C@H](Cc1ccc(I)cc1)C(=O)N[C@@H](Cc1ccc(-c2ccccc2)cc1)C(N)=O (stereo in doubt) | < 20% | inactive |  | inactive |  | 
22 | CC(=O)NC(Cc1ccccc1)C(=O)N[C@@H](CCCNC(=N)N)C(=O)N[C@H](Cc1ccc(I)cc1)C(=O)N1Cc2ccccc2C[C@H]1C(N)=O (stereo in doubt) | < 20% |  |  |  |  | 
23 | CC(=O)NC(Cc1ccccc1)C(=O)N[C@@H](CCCNC(=N)N)C(=O)N[C@H](Cc1ccc(I)cc1)C(=O)N[C@H](Cc1ccc2ccccc2c1)C(N)=O (stereo in doubt) | < 20% | inactive |  |  |  | 
24 | CC(=O)N[C@@H](Cc1ccc2ccccc2c1)C(=O)N[C@@H](CCCNC(=N)N)C(=O)N[C@H](Cc1ccc(I)cc1)C(=O)NC(Cc1ccccc1)C(N)=O (stereo in doubt) | < 20% | inactive |  | inactive |  | 
25 | CC(=O)N[C@@H](Cc1cnc[nH]1)C(=O)N[C@@H](CCCNC(=N)N)C(=O)N[C@H](Cc1ccc(I)cc1)C(=O)NC(Cc1ccccc1)C(N)=O (stereo in doubt) | < 20% |  |  |  |  | 
26 | CC(=O)N[C@H](Cc1ccc2ccccc2c1)C(=O)N[C@@H](CCCNC(=N)N)C(=O)N[C@H](Cc1ccc(I)cc1)C(=O)NC(Cc1ccccc1)C(N)=O (stereo in doubt) | < 20% |  | < 20% |  |  | < 20%
27 | CC(=O)NC(Cc1ccccc1)C(=O)N[C@@H](CCCNC(=N)N)C(=O)N[C@H](Cc1ccc(I)cc1)C(=O)N[C@@H](Cc1csc2ccccc12)C(N)=O (stereo in doubt) | < 20% |  |  |  |  | 
28 | CC(=O)N[C@@H](Cc1csc2ccccc12)C(=O)N[C@@H](CCCNC(=N)N)C(=O)N[C@H](Cc1ccc(I)cc1)C(=O)NC(Cc1ccccc1)C(N)=O (stereo in doubt) | < 20% | inactive |  | inactive |  | 
29 | CC(=O)NC(Cc1ccccc1)C(=O)N[C@@H](CCCNC(=N)N)C(=O)N[C@H](Cc1ccc(I)cc1)C(=O)NC(Cc1ccccc1)C(N)=O (stereo in doubt) | < 20% | inactive |  | inactive |  | 
30 | CC(=O)N[C@@H](CCCNC(=N)N)C(=O)N[C@@H](CCCNC(=N)N)C(=O)N[C@H](Cc1ccc(I)cc1)C(=O)NC(Cc1ccccc1)C(N)=O (stereo in doubt) | < 20% |  |  |  |  | 
